Compound activity: PubChem BioAssay, several laboratories
Arbovirus anti – antivirals against arbovirus infection, primary screen, cell-based, full library, 10K replicate subset; arbovirus infection cell-based antiviral screen; inhibition, % at 10 µM; 0.37% of 200,000 active; in the data active = inhibition above about 30%
Rad51 HR inh – human RAD51 strand exchange inhibitors, primary screen, biochemical, fluorescence; DNA repair protein RAD51 homolog 1 (Homo sapiens), Q06609; hRad51 DNA strand exchange, fluorescence dequenching; inhibition, % at 10 µM; 0.085% of 200,000 active;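 active = inhibition above 40% at the single screening dose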
Target sequence (Q06609 whole entry, looked up): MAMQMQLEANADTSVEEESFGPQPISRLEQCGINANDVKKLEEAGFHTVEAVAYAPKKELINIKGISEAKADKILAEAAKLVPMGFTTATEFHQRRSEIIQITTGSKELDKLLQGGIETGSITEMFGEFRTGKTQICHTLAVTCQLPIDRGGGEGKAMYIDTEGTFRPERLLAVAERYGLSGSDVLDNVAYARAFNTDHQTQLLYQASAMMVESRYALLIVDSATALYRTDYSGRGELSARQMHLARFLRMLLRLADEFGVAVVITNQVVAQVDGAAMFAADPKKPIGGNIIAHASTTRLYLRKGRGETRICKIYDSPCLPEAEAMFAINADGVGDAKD
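Test system: preformed human Rad51 ssDNA filaments; also added: Donor/quencher-labelled 47-bp dsDNA substrate; doses: 10 µM final, single point; times: 37 °C 15-min filament assembly, 30-min compound preincubation, 15-min exchange; detection: FRET fluorescence dequenching, excitation 485 nm, emission 520 nm; read-out basis: Fluorescence-based percent inhibition, control- and blank-normalised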
Measles CPE – compounds protecting cells from measles virus cytopathic effect, primary screen, measles RdRp inhibitor project, single point, MLSMR library, absorbance. Measles virus-infected cells, CPE protection. protection (pct of control), % at 4 µM. 1.5% of 140,000 active; in the data active = protection mostly above about 24%, no sharp cut-off; inactive = mostly below about 26%
Efa HMGR inh – inhibitors of E. faecalis class II HMGR, primary screen, biochemical, Enterococcus faecalis. purified E. faecalis HMGR, NADPH absorbance 340 nm kinetic. 0.41% of 190,000 active. HMG-CoA reductase (Enterococcus faecalis, mvaE). AID 1066, 2008. inhibition, % at 10 µM;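 active = inhibition above a set limit, the median over all tested compounds plus 3 SD, cut at about 9.5% in these data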;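 note: enzyme runs in reverse so mevalonate oxidation gives rising NADPH absorbance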
Yeast life ext – compounds extending yeast replicative lifespan, primary screen, S. cerevisiae, OD615 | S. cerevisiae growth with nicotinamide; deaD strain in restrictive glucose medium | inhibition of the nicotinamide effect, % at 10 µM | 0.68% of 130,000 active | AID 775, 2007;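 active = inhibition above a set limit, placed 3 SD over the median of all compounds, cut at about 26% in these data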
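Assay system: engineered S. cerevisiae DeaD replicative-lifespan strain, galactose-grown log-phase cells; Buffer or medium: CSMM-D glucose medium, restrictive; Probe or stimulus: nicotinamide 1.5 mM; Compound: single dose 10 µM compound, 0.25% DMSO; Schedule: 4 h preincubation then 48 h treatment at 30 °C; Technique: OD615 measurement.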
Yeast growth inh – growth inhibitors of yeast BB579 in restrictive medium, primary screen, yeast lifespan-shortening project, S. cerevisiae | OD615, 48 h | inhibition, % at 10 µM | 0.51% of 140,000 active | AID 804, 2007;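 active = inhibition above a set limit, 3 SD over the mean compound inhibition, cut at about 44% in these data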
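controls = amphotericin B 10 µg/mL, positive | assay system = DeaD yeast strain BB579 | schedule = 48 h compound exposure at 30 °C after 4 h preincubation | detection = OD615 turbidity measurement | medium = restrictive CSMM-D medium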
Hits are given with their value; n = inactive; x = not tested or not shown. Rows were chosen to be rich in hits. Some 2.4% of all compounds tested hit in one or more screens of this group.

SMILES	Arbovirus anti	Rad51 HR inh	Measles CPE	Efa HMGR inh	Yeast life ext	Yeast growth inh
COc1ccc(C(=O)N/C(=C\c2ccc3c(c2)OCO3)C(=O)NCCc2nc3ccccc3[nH]2)cc1	n	n	n	n	n	n
COc1ccccc1-c1cc(C(=O)N2CCc3ccccc3C2)c2ccccc2n1	42	x	x	n	n	n
COc1ccc(Cl)cc1C(=O)NNC(=O)c1cccnc1	n	n	n	n	n	n
Cc1cccc(N/C=C(\[N+](=O)[O-])S(=O)(=O)c2ccccc2)c1C	n	n	x	n	x	x
Cc1cc(N)n(-c2nc3ccccc3s2)n1	n	n	x	9.6	x	x
CC1CCCCN1CCCNC(=O)C1CCN(c2nc3ccccc3o2)CC1 (configuration not stated)	n	n	n	n	n	n
CC(=O)Nc1ccc(S(=O)(=O)Nc2nnc(CC(C)(C)C)s2)cc1	n	n	x	n	x	x
CNc1ccccc1C(C)(C)c1cc(-c2cccc(OC)c2)no1	32	n	x	n	x	x
O=C(O)c1ccc(S(=O)(=O)Cc2ccccc2)cc1	n	n	n	n	n	n
CC(C)Cn1cc(C(=O)N2CCC(C)CC2)c2c3ccccc3n(C)c2c1=O	n	n	x	n	x	x
Cc1ccc(S(=O)(=O)Cc2ccc(C(=O)OCc3ccccc3)cc2)cc1	n	n	18	n	n	n
Cn1c(=O)c2c(nc(Br)n2Cc2ccc3ccccc3c2)n(C)c1=O	n	n	n	n	38	n
COc1cc([N+](=O)[O-])ccc1N1C(=O)C2C3C=CC(C4CC34)C2C1=O (configuration not stated)	n	n	x	n	x	x
COc1ccc(NC(=O)N(Cc2cc3ccc(OC)cc3[nH]c2=O)CC2CCCO2)cc1 (configuration not stated)	n	n	x	17	x	x
COC(=O)CCCCCNc1ccc(C(=O)OC)cc1N	n	n	30	n	n	n
CCCOP(=O)(OCCC)c1nc(-c2ccccc2)oc1NCc1ccccc1	n	x	n	17	n	n
COc1ccc(NC(=O)/C(Cl)=C(/Cl)S(=O)Cc2ccccc2)cn1 (configuration not stated)	n	n	n	n	53	n
CCOC(=O)c1c(OCCO)nn(-c2ccccc2)c1N	n	n	x	n	x	x
Cc1cc(C)c2c(N)c(-c3nc4ccccc4[nH]3)sc2n1	n	n	n	n	n	n
Cc1cc([N+](=O)[O-])nn1CCCC(=O)Nc1c(C)n(C)n(-c2ccccc2)c1=O	n	x	x	n	x	x
CC(C)C(=O)Nc1cc(S(=O)(=O)Nc2ccc(Cl)cc2)ccc1Cl	n	n	45	n	n	n
Cn1nc([N+](=O)[O-])nc1Sc1nnnn1-c1ccc(C(=O)O)cc1	n	n	x	17	x	x
O=c1c(OC2OC(CO)C(O)C(O)C2OC2OC(CO)C(O)C(O)C2O)c(-c2ccc(O)cc2)oc2cc(O)cc(O)c12 (configuration not stated)	x	n	x	x	x	x
O=C(CSc1nccc(=O)[nH]1)N1N=C2/C(=C/c3ccco3)CCCC2C1c1ccco1 (configuration not stated)	49	n	x	n	x	x
CCCCNC(=O)/C=C/c1ccc(S(=O)(=O)Nc2ccc(OC)cc2)cc1	n	n	x	n	x	x
SMILES	Arbovirus anti	Rad51 HR inh	Measles CPE	Efa HMGR inh	Yeast life ext	Yeast growth inh
O=C(CSc1cccc[n+]1[O-])c1cc(Cl)ccc1Cl	n	n	x	n	x	x
CCOC(=O)C1CCCN(C(=O)c2ccc(Cl)c(S(=O)(=O)N3CCCCCC3)c2)C1 (configuration not stated)	n	x	x	n	x	x
CCN(CCO)C(=O)C12CCC(C)(C(=O)C1)C2(C)C (configuration not stated)	n	n	n	n	68	n
Cc1[nH][nH]c(=O)c1C(c1ccc(-c2ccc(Cl)cc2Cl)o1)c1c(C)[nH][nH]c1=O	n	n	n	10	n	n
Cc1ccc(C)c(NS(=O)(=O)c2cc(C(=O)Nc3ccccc3-c3ccccc3)ccc2Cl)c1	n	n	n	n	n	n
CCOC(=O)Cn1c(=O)c2c(nc3n2CCN3Cc2ccccc2)n(C)c1=O	n	n	n	n	28.6	n
Oc1cccc2ccc(Nc3ccccn3)nc12	n	n	n	n	n	96.7
CC(=O)c1ccc(NC(=O)C(C)OC(=O)COc2ccc(C#N)cc2)cc1 (configuration not stated)	n	n	n	n	n	n
